In the EternaBench riboswitch data:

System: MS2 coat protein
Assay: apparent Kd, MS2 coat protein; higher = weaker binding; RNA-MaP array; FMN 200 µM where present
How it was run: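 Two titrations, one without ligand and one with constant ligand, were run with SNAP-549-labelled MS2 coat protein from 0.7 or 1.5 nM, doubling to 3 µM. The targets were designs transcribed by stalled E. coli RNA polymerase on Illumina sequencing-chip clusters, in 100 mM Tris-HCl pH 7.5, 80 mM KCl, 4 mM MgCl2, BSA, DTT, yeast tRNA and Tween-20. The apparent Kd is the median of filtered per-cluster binding-curve fits, with green signal normalised to red-channel RNA signal and control-cluster median Fmax.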

[1] = designed as: ON switch for flavin mononucleotide, no ligand
[2] = ligand present: flavin mononucleotide, designed as: ON switch for flavin mononucleotide
[3] = designed as: OFF switch for flavin mononucleotide, no ligand
[4] = ligand present: flavin mononucleotide, designed as: OFF switch for flavin mononucleotide

AAGCGCUACAUGAGGAUCACCCAUGUUCCGAGGCAGAUUUCACAGGAUAUCCCAAUUGGCCCAAGGGAGAAGGGUGAUGGCCAA
apparent Kd [1]: 79.1 nM | apparent Kd [2]: 23.6 nM

AAGGACUGAGGAUAUGCGCGGGCAAGAUCCUCAAUCCCAAAACAUGAGGAUCACCCAUGUAGAAGGCAGAAAUA
apparent Kd [3]: 25.8 nM | apparent Kd [4]: 22.6 nM

AAGGACUGUAAAUAAGUAGAAAUACAUGAGGAUCACCCAUGUAAGGAUAUCGUCAGGAAUACUGACGAGAAGGUACAUCAGUCC
apparent Kd [3]: 14.5 nM | apparent Kd [4]: 18.6 nM

AAGGACUGUAAAUUAACUCAAAUACAUGAGGAUCACCCAUGUAAGGAUAUCGUCAGGAAUACUGACGAGAAGGUACAUCAGUCC
apparent Kd [3]: 15.6 nM | apparent Kd [4]: 20.8 nM

AAGGAGUUAGGAUAUGCUGCUCGUCACUUGCGUGAUGAGUAGCAGAAGGGACAUGAGGAUCACCCAUGUAAAAA
apparent Kd [3]: 45.3 nM | apparent Kd [4]: 21.2 nM

AAGGAUAGAGGAUAUAUAUAGAUACAGAUUCAUGUAGAACUACAUGAGGAUCACCCAUGUAGAAGGCUAUCCUA
apparent Kd [3]: 15.7 nM | apparent Kd [4]: 60.4 nM

AAGUAGAUCCGAGGAUAUACAAUCUGGAAUCGGUACAUGAGGAUCACCCAUGUAGAAGGCGGAUCUACAGGUACUAAAGUACCA
apparent Kd [3]: 7.88 nM | apparent Kd [4]: 38.8 nM

AAGUAGGUAGGAUAUGCAUAGAUACAGAUUCAUGUGGAACUACAUGAGGAUCACCCAUGUAGAAGGACCUAAUA
apparent Kd [3]: 21.1 nM | apparent Kd [4]: 29.6 nM

AAGUAUAAGGGCAUUAAACAUGAGGAUCACCCAUGUACAAUAGAGGAUAUGCAUUUCGGUUUAGAGUAGAAGGUUAGAGAAUAU
apparent Kd [3]: 27.6 nM | apparent Kd [4]: 33.7 nM

AAGUCGACGGUGAGGAUAUUGGUUGAACGACAGAUUAAGAAGGUACAUGAGGAUCACCCAUGUGGGUAACGUCG
apparent Kd [3]: 100 nM | apparent Kd [4]: 83 nM

AAGUCGAGCGUGAGGAUAUCGACCGGACGACCCAUCGAGAAGGCACAUGAGGAUCACCCAUGUGAUUCAGCUCA
apparent Kd [3]: 16.9 nM | apparent Kd [4]: 25.9 nM

AAGUCGCUAGGAGGAUAUACAUGAUCUCACACAUGUACCGCUCACGCCACAUGAGGAUCACCCAUGUAGAAGGCCUAGAGAGGU
apparent Kd [3]: 23.4 nM | apparent Kd [4]: 62.4 nM

AAGUCGUGAGGAUAUACAUGGAUAUACAUUUAUGUGGACCUACAUGAGGAUCACCCAUGUAGAAGGCACGACUA
apparent Kd [3]: 196 nM | apparent Kd [4]: 93.5 nM

AAGUGUGGAUGAGGAUAUCAGCUGUAACUGACGUCGACAUGAGGAUCACCCAUGUUGCUAUAGGGUGAGAAGGCAUUUGCGCAA
apparent Kd [1]: 585 nM | apparent Kd [2]: 75.1 nM

AAUAACAGAGGAUAUACUAUUUUAUGUGUUUGUUAUUUUGAACAUGAGGAUCACCCAUGUAGAAGGCUGAAUGA
apparent Kd [3]: 27.7 nM | apparent Kd [4]: 28 nM

AAUAACAGAGGAUAUACUGUUUUAUGUGUUUGUUAUUUUGAACAUGAGGAUCACCCAUGUAGAAGGCUGAAUAA
apparent Kd [3]: 24.6 nM | apparent Kd [4]: 22.1 nM

AAUAACAGAGGAUAUACUGUUUUAUGUGUUUGUUGUUUUAAACAUGAGGAUCACCCAUGUAGAAGGCUGAGUAA
apparent Kd [3]: 23.2 nM | apparent Kd [4]: 23.7 nM

AAUAAUUAGUAAGGAUAUACUAGUGGUUAGCUUGUAGAAGGUACAGUCUUAUGUAUAACAAAUUAACAUGAGGAUCACCCAUGU
apparent Kd [1]: 10.6 nM | apparent Kd [2]: 8.19 nM

AAUACACUCUAGGAUAUUCAUGCCAGCAGUAUCGAAGAAGGAGAGACAUGAGGAUCACCCAUGUGGAAGCUCCU
apparent Kd [3]: 13.1 nM | apparent Kd [4]: 16.4 nM

AAUAUGAGCUGGUAAAUAAAACCGACAUGAGGAUCACCCAUGUAGGAUAUCAGCACGAUAAGUGCUGAGAAGGACAUCCAGCUC
apparent Kd [3]: 14.4 nM | apparent Kd [4]: 16.7 nM

AAUAUGAGCUGGUAUAAACCCGAAACAUGAGGAUCACCCAUGUAGGAUAUCAGCACGAUAAGUGCUGAGAAGGACAUCCAGCUC
apparent Kd [3]: 14.5 nM | apparent Kd [4]: 14.5 nM

AAUAUGUUGCAGAAGGCUAUGUUGUGGUAGUACCUCAUGACAUGAGGAUCACCCAUGUUUGUGUUGGAGGAUAUGCAAUAUAUU
apparent Kd [3]: 12.7 nM | apparent Kd [4]: 40.6 nM

AAUCACAUGAGGAUCACCCAUGUGCCAGAAGGCACAAAUCUGCCUGGUGCGCCCGGGCUUCUCUGUGAGGAUAUGGAAAAGAAG
apparent Kd [1]: 309 nM | apparent Kd [2]: 76 nM

AAUCAUUAUCGUUAUUUAUAUUAUUCAGAAGGACAAUUAAUAGCACAUGAGGAUCACCCAUGUUUGUAGGAUAUGAUGUUAUAC
apparent Kd [1]: 15.2 nM | apparent Kd [2]: 7.95 nM

AAUCCACAUGAGGAUCACCCAUGUGAGGAUAUGUCCAUAUUCGGCAAAUCGGAUAUGGACAGAAGGCACAUAAA
apparent Kd [3]: 32.9 nM | apparent Kd [4]: 87.1 nM

AAUGAAUAUAAAUUGUAUUUGUCGUAGGAUAUGGGUGACAUGAGGAUCACCCAUGUUGCAGACGACCAGAAGGGCGGCGGAUAU
apparent Kd [1]: 18 nM | apparent Kd [2]: 18.2 nM

AAUGAGACCGCAGGAUAUCCACAUGAGGAUCACCCAUGUUCUCAGACCGGAAGCACGAUCUGCGAGGAGAAGGGCGACCUCAUA
apparent Kd [1]: 716 nM | apparent Kd [2]: 53.1 nM
